According to ChEMBL document CHEMBL2375313, “Synthesis, in vitro antitumor evaluation and DNA-binding study of novel tetrahydroquinolines and some derived tricyclic and tetracyclic ring systems” (Eur J Med Chem, 2013):
The source made the active and inactive calls. The calls are words filed in the database; no cut-off is given here.

What was measured:
[1] = Displacement of methyl green from DNA (unknown origin) after 24 hrs
In short: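 DNA-methyl green complex was stirred in 0.05 M Tris-HCl pH 7.5 with 7.5 mmol MgSO4 at 37 °C for 24 h. Compound was dried down from EtOH in tubes and the DNA-methyl green solution added. A630 was read initially and after 24 h dark incubation at room temperature, corrected and normalized to untreated complex. IC50 is the concentration giving a 50% absorbance decrease; mean ± SD, n = 6.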

[2] = Binding affinity to DNA (unknown origin) at 5 mg/mL by RP-TLC plate analysis
In short: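 Reversed-phase C18 TLC plates pre-developed in methanol/water 8:2. Compound spotted at origin (5 mg/mL in methanol), then DNA (1 mg/mL in water/methanol 8:2) applied at the same spot. Plates developed in the same eluent; DNA located by anisaldehyde spray (blue). Ethidium bromide as positive control.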

[3] = tested on: HOP-92; assay: Cytotoxicity against human HOP92 cells assessed as growth inhibition at 10 uM after 48 hrs by sulphorhodamine B assay; type: functional; conditions: HOP-92, 48 h, read-out: GI
In short: (§1)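 NCI-60 one-dose screen per the NCI Drug Evaluation Branch protocol. Cells given a single 10 µM concentration with 48 h continuous exposure. Growth estimated by sulphorhodamine B protein assay. Result expressed as percentage growth inhibition relative to untreated growth.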

[4] = tested on: NCI-H23; assay: Cytotoxicity against human NCI-H23 cells assessed as growth inhibition at 10 uM after 48 hrs by sulphorhodamine B assay; type: functional; conditions: NCI-H23, 48 h, read-out: GI; in short: as §1
[5] = Cytotoxicity against human EKVX cells assessed as growth inhibition at 10 uM after 48 hrs by sulphorhodamine B assay; type: functional; conditions: read-out: GI; in short: as §1
[6] = tested on: A549; assay: Cytotoxicity against human A549 cells assessed as growth inhibition at 10 uM after 48 hrs by sulphorhodamine B assay; type: functional; conditions: A549, 48 h, read-out: GI; in short: as §1
[7] = tested on: NCI/ADR-RES; assay: Cytotoxicity against human NCI/ADR-RES cells assessed as growth inhibition at 10 uM after 48 hrs by sulphorhodamine B assay; type: functional; conditions: read-out: GI; in short: as §1
[8] = tested on: SNB-75; assay: Cytotoxicity against human SNB75 cells assessed as growth inhibition at 10 uM after 48 hrs by sulphorhodamine B assay; type: functional; conditions: SNB-75, 48 h, read-out: GI; in short: as §1
[9] = tested on: U-251; assay: Cytotoxicity against human U251 cells assessed as growth inhibition at 10 uM after 48 hrs by sulphorhodamine B assay; type: functional; conditions: U-251, 48 h, read-out: GI; in short: as §1
[10] = tested on: SNB-19; assay: Cytotoxicity against human SNB19 cells assessed as growth inhibition at 10 uM after 48 hrs by sulphorhodamine B assay; type: functional; conditions: SNB-19, 48 h, read-out: GI; in short: as §1
[11] = tested on: SF-295; assay: Cytotoxicity against human SF295 cells assessed as growth inhibition at 10 uM after 48 hrs by sulphorhodamine B assay; type: functional; conditions: SF-295, 48 h, read-out: GI; in short: as §1
[12] = tested on: DU-145; assay: Cytotoxicity against human DU145 cells assessed as growth inhibition at 10 uM after 48 hrs by sulphorhodamine B assay; type: functional; conditions: DU-145, 48 h, read-out: GI; in short: as §1
[13] = tested on: SF-268; assay: Cytotoxicity against human SF268 cells assessed as growth inhibition at 10 uM after 48 hrs by sulphorhodamine B assay; type: functional; conditions: SF-268, 48 h, read-out: GI; in short: as §1
[14] = tested on: PC-3; assay: Cytotoxicity against human PC3 cells assessed as growth inhibition at 10 uM after 48 hrs by sulphorhodamine B assay; type: functional; conditions: PC-3, 48 h, read-out: GI; in short: as §1
[15] = tested on: UACC-62; assay: Cytotoxicity against human UACC62 cells assessed as growth inhibition at 10 uM after 48 hrs by sulphorhodamine B assay; type: functional; conditions: UACC-62, 48 h, read-out: GI; in short: as §1
[16] = tested on: SK-MEL-2; assay: Cytotoxicity against human SK-MEL-2 cells assessed as growth inhibition at 10 uM after 48 hrs by sulphorhodamine B assay; type: functional; conditions: SK-MEL-2, 48 h, read-out: GI; in short: as §1
[17] = tested on: SK-MEL-5; assay: Cytotoxicity against human SK-MEL-5 cells assessed as growth inhibition at 10 uM after 48 hrs by sulphorhodamine B assay; type: functional; conditions: SK-MEL-5, 48 h, read-out: GI; in short: as §1
[18] = tested on: M14; assay: Cytotoxicity against human M14 cells assessed as growth inhibition at 10 uM after 48 hrs by sulphorhodamine B assay; type: functional; conditions: M14, 48 h, read-out: GI; in short: as §1
[19] = tested on: LOX IMVI; assay: Cytotoxicity against human LOXIMVI cells assessed as growth inhibition at 10 uM after 48 hrs by sulphorhodamine B assay; type: functional; conditions: read-out: GI; in short: as §1
[20] = tested on: UO-31; assay: Cytotoxicity against human UO31 cells assessed as growth inhibition at 10 uM after 48 hrs by sulphorhodamine B assay; type: functional; conditions: UO-31, 48 h, read-out: GI; in short: as §1
[21] = tested on: CAKI-1; assay: Cytotoxicity against human Caki1 cells assessed as growth inhibition at 10 uM after 48 hrs by sulphorhodamine B assay; type: functional; conditions: CAKI-1, 48 h, read-out: GI; in short: as §1
[22] = tested on: RXF 393; assay: Cytotoxicity against human RXF393 cells assessed as growth inhibition at 10 uM after 48 hrs by sulphorhodamine B assay; type: functional; conditions: RXF 393, 48 h, read-out: GI; in short: as §1
[23] = tested on: ACHN; assay: Cytotoxicity against human ACHN cells assessed as growth inhibition at 10 uM after 48 hrs by sulphorhodamine B assay; type: functional; conditions: read-out: GI; in short: as §1
[24] = tested on: SR; assay: Cytotoxicity against human SR cells assessed as growth inhibition at 10 uM after 48 hrs by sulphorhodamine B assay; type: functional; conditions: read-out: GI; in short: as §1
[25] = tested on: A498; assay: Cytotoxicity against human A498 cells assessed as growth inhibition at 10 uM after 48 hrs by sulphorhodamine B assay; type: functional; conditions: A498, 48 h, read-out: GI; in short: as §1
[26] = tested on: RPMI-8226; assay: Cytotoxicity against human RPMI8226 cells assessed as growth inhibition at 10 uM after 48 hrs by sulphorhodamine B assay; type: functional; conditions: RPMI-8226, 48 h, read-out: GI; in short: as §1
[27] = tested on: MOLT-4; assay: Cytotoxicity against human MOLT4 cells assessed as growth inhibition at 10 uM after 48 hrs by sulphorhodamine B assay; type: functional; conditions: MOLT-4, 48 h, read-out: GI; in short: as §1
[28] = tested on: K562; assay: Cytotoxicity against human K562 cells assessed as growth inhibition at 10 uM after 48 hrs by sulphorhodamine B assay; type: functional; conditions: K562, 48 h, read-out: GI; in short: as §1
[29] = tested on: HL-60(TB); assay: Cytotoxicity against human HL-60(TB) cells assessed as growth inhibition at 10 uM after 48 hrs by sulphorhodamine B assay; type: functional; conditions: HL-60, 48 h, read-out: GI
In short: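 NCI-60 one-dose primary screen run to the Drug Evaluation Branch protocol. Cells are exposed to a single 10 µM concentration for 48 h continuously, and growth is read by SRB protein assay. Data are reported as percent growth of treated cells, expressed as % growth inhibition.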

[30] = tested on: SK-OV-3; assay: Cytotoxicity against human SKOV3 cells assessed as growth inhibition at 10 uM after 48 hrs by sulphorhodamine B assay; type: functional; conditions: SK-OV-3, 48 h, read-out: GI; in short: as §1
[31] = tested on: CCRF-CEM; assay: Cytotoxicity against human CCRF-CEM cells assessed as growth inhibition at 10 uM after 48 hrs by sulphorhodamine B assay; type: functional; conditions: read-out: GI; in short: as §1
[32] = tested on: OVCAR-5; assay: Cytotoxicity against human OVCAR5 cells assessed as growth inhibition at 10 uM after 48 hrs by sulphorhodamine B assay; type: functional; conditions: OVCAR-5, 48 h, read-out: GI; in short: as §1
[33] = tested on: OVCAR-4; assay: Cytotoxicity against human OVCAR4 cells assessed as growth inhibition at 10 uM after 48 hrs by sulphorhodamine B assay; type: functional; conditions: OVCAR-4, 48 h, read-out: GI; in short: as §1
[34] = tested on: IGROV-1; assay: Cytotoxicity against human IGROV1 cells assessed as growth inhibition at 10 uM after 48 hrs by sulphorhodamine B assay; type: functional; conditions: IGROV-1, 48 h, read-out: GI; in short: as §1
[35] = tested on: T47D; assay: Cytotoxicity against human T47D cells assessed as growth inhibition at 10 uM after 48 hrs by sulphorhodamine B assay; type: functional; conditions: read-out: GI; in short: as §1
[36] = tested on: Hs-578T; assay: Cytotoxicity against human Hs578T cells assessed as growth inhibition at 10 uM after 48 hrs by sulphorhodamine B assay; type: functional; conditions: read-out: GI; in short: as §1
[37] = tested on: NCI-H522; assay: Cytotoxicity against human NCI-H522 cells assessed as growth inhibition at 10 uM after 48 hrs by sulphorhodamine B assay; type: functional; conditions: NCI-H522, 48 h, read-out: GI; in short: as §1
[38] = tested on: HT-29; assay: Cytotoxicity against human HT-29 cells assessed as growth inhibition at 10 uM after 48 hrs by sulphorhodamine B assay; type: functional; conditions: HT-29, 48 h, read-out: GI; in short: as §1
[39] = tested on: MCF7; assay: Cytotoxicity against human MCF7 cells assessed as growth inhibition at 10 uM after 48 hrs by sulphorhodamine B assay; type: functional; conditions: MCF7, 48 h, read-out: GI; in short: as §1
[40] = tested on: MDA-MB-435; assay: Cytotoxicity against human MDA-MB-435 cells assessed as growth inhibition at 10 uM after 48 hrs by sulphorhodamine B assay; type: functional; conditions: MDA-MB-435, 48 h, read-out: GI; in short: as §1
[41] = tested on: HCT-15; assay: Cytotoxicity against human HCT15 cells assessed as growth inhibition at 10 uM after 48 hrs by sulphorhodamine B assay; type: functional; conditions: HCT-15, 48 h, read-out: GI; in short: as §1
[42] = tested on: MDA-MB-468; assay: Cytotoxicity against human MDA-MB-468 cells assessed as growth inhibition at 10 uM after 48 hrs by sulphorhodamine B assay; type: functional; conditions: MDA-MB-468, 48 h, read-out: GI; in short: as §1
[43] = tested on: HCT-116; assay: Cytotoxicity against human HCT116 cells assessed as growth inhibition at 10 uM after 48 hrs by sulphorhodamine B assay; type: functional; conditions: HCT-116, 48 h, read-out: GI; in short: as §1

Structure (SMILES): CC[n+]1c(-c2ccccc2)c2cc(N)ccc2c2ccc(N)cc21.[Br-] [HOMIDIUM BROMIDE]
- IC50 [1]: 4 ng/mL
- Activity [2]: Active

Structure (SMILES): CC1CCCc2c1nc1[nH]c(=O)nc(N)c1c2-c1ccc(Cl)cc1 (stereo not drawn)
- inhibition of growth at 10 µM [3]: 27.7%
- inhibition of growth at 10 µM [4]: 10%
- inhibition of growth at 10 µM [5]: < 10%
- inhibition of growth at 10 µM [6]: 11.5%
- inhibition of growth at 10 µM [7]: < 10%
- inhibition of growth at 10 µM [8]: 11%
- inhibition of growth at 10 µM [9]: 10.2%
- inhibition of growth at 10 µM [10]: 16.6%
- inhibition of growth at 10 µM [11]: < 10%
- inhibition of growth at 10 µM [12]: 14%
- inhibition of growth at 10 µM [13]: < 10%
- inhibition of growth at 10 µM [14]: 12.7%
- inhibition of growth at 10 µM [15]: 25.4%
- inhibition of growth at 10 µM [16]: < 10%
- inhibition of growth at 10 µM [17]: < 10%
- inhibition of growth at 10 µM [18]: < 10%
- inhibition of growth at 10 µM [19]: < 10%
- inhibition of growth at 10 µM [20]: 10%
- inhibition of growth at 10 µM [21]: < 10%
- inhibition of growth at 10 µM [22]: < 10%
- inhibition of growth at 10 µM [23]: < 10%
- inhibition of growth at 10 µM [24]: < 10%
- inhibition of growth at 10 µM [25]: < 10%
- inhibition of growth at 10 µM [26]: 23%
- inhibition of growth at 10 µM [27]: < 10%
- inhibition of growth at 10 µM [28]: 36.4%
- inhibition of growth at 10 µM [29]: 24.6%
- inhibition of growth at 10 µM [30]: < 10%
- inhibition of growth at 10 µM [31]: < 10%
- inhibition of growth at 10 µM [32]: < 10%
- inhibition of growth at 10 µM [33]: 13.6%
- inhibition of growth at 10 µM [34]: < 10%
- inhibition of growth at 10 µM [35]: 29.5%
- inhibition of growth at 10 µM [36]: 19.4%
- inhibition of growth at 10 µM [37]: 12.9%
- inhibition of growth at 10 µM [38]: < 10%
- inhibition of growth at 10 µM [39]: < 10%
- inhibition of growth at 10 µM [40]: < 10%
- inhibition of growth at 10 µM [41]: 10%
- inhibition of growth at 10 µM [42]: 10%
- inhibition of growth at 10 µM [43]: 14%
